Assay results from different studies.
Protocols differ between the studies behind these lines.
CASP9: Caspase-9 (CASP9, Homo sapiens, UniProt P55211)
PPARA: Peroxisome proliferator-activated receptor alpha (PPARA, Homo sapiens, UniProt Q07869)

SMILES | target | test | test system | setting | quantity | result
COc1ncccc1-c1cnn2ccc(N3CCN(C(=O)OC(C)C)CC3)nc12 | Mitogen-activated protein kinase kinase kinase 1 (MAP3K1, Homo sapiens, UniProt Q13233) | binding, competition with immobilised ligand | – | 1 µM | remaining binding | 49%
CN(C)C(=O)COC(=O)Cc1ccc(OC(=O)c2ccc(NC(=N)N)cc2)cc1 | CASP9 | enzyme activity, inhibitor | – | 10 µM | inhibition | 0%
CN[C@@H](C)C(=O)N[C@@H](CNC(=O)c1ccc(S(=O)(=O)F)c(OC)c1)C(=O)N1CCC[C@H]1C(=O)N[C@@H]1CCc2c(F)cccc21 | E3 ubiquitin-protein ligase XIAP, BIR3 (XIAP, Homo sapiens, UniProt P98170) | enzyme activity, inhibitor | – | – | kinact | 0.0258 s⁻¹
Cc1ncc(C)n2nc(/C=C/c3nc(N4CCCC4)cc(N4CCOCC4)n3)nc12 | CASP9 | enzyme activity, inhibitor | – | 10 µM | inhibition | 11%
N=C(N)c1ccc2cc(OC(=O)c3ccc(N=C(N)N)cc3)ccc2c1 | Interstitial collagenase (MMP1, Homo sapiens, UniProt P03956) | enzyme activity, inhibitor | – | 10 µM | inhibition | 0%
O=C(Nc1cccnn1)N1CCN([C@@H]2CCOc3cc(C(F)(F)F)ccc32)CC1 | Corticotropin-releasing factor receptor 1 (CRHR1, Homo sapiens, UniProt P34998) | ligand displacement | – | 20 µM | inhibition | -62%
CN1CCN(c2ccc(Nc3nccc(-c4ccccc4)n3)cc2C(F)(F)F)CC1 | Calcium-dependent protein kinase 1 (CDPK1, Plasmodium falciparum, UniProt P62344) | binding | – | 10 µM | remaining binding | 13%
O=C(O)C(F)(F)C(F)(F)C(F)(F)C(F)(F)C(F)(F)C(F)(F)C(F)(F)F | PPARA | reporter gene, agonist, luciferase | COS-7 | – | Emax | 92%
C#Cc1n[nH]c2c(-c3cn([C@@H](C)c4ccccn4)c(=O)[nH]c3=O)cc(F)cc12 | TRAF2 and NCK-interacting protein kinase (TNIK, Homo sapiens, UniProt Q9UKE5) | enzyme activity, inhibitor | – | 0.1 µM | inhibition | -0.3%
Clc1cccc(-c2c[nH]c3ncnc(N4CCOCC4)c23)c1 | Serine/threonine-protein kinase 4 (STK4, Homo sapiens, UniProt Q13043) | thermal stability, DSF | – | 20 µM | ΔTm | > 8 °C
C#Cc1n[nH]c2c(-c3cn([C@@H](C)c4ccccc4)c(=O)[nH]c3=O)cc(F)cc12 | Inactive tyrosine-protein kinase PEAK1 (PEAK1, Homo sapiens, UniProt Q9H792) | enzyme activity, inhibitor | – | 0.1 µM | inhibition | 6.5%
CCOC(=O)c1ccc(OC(=O)CCCCCNC(=N)N)cc1 | Ubiquitin carboxyl-terminal hydrolase 7 (USP7, Homo sapiens, UniProt Q93009) | enzyme activity, inhibitor | – | 10 µM | inhibition | 0%
O=S(=O)(O)C(F)(F)C(F)(F)OC(F)(C(F)(F)F)C(F)(F)OC(F)C(F)(F)F (centres unmarked) | PPARA | reporter gene, agonist, luciferase | – | – | Emax | 28%
Cc1nn(C)cc1-c1nc2c(N3CCN(Cc4ccc(Cl)cc4)CC3)c(Cl)cnc2[nH]1 | Cyclin-dependent kinase-like 1 (CDKL1, Homo sapiens, UniProt Q00532) | binding, competition with immobilised ligand | – | 1 µM | remaining binding | 100%
COc1cc(Nc2ncc(F)c(Nc3ccc4c(n3)NC(=O)C(C)(C)O4)n2)cc(OC)c1OC | Serine/threonine-protein kinase NIM1 (NIM1K, Homo sapiens, UniProt Q8IY84) | binding, competition with immobilised ligand | – | 10 µM | inhibition | 84%
O=C(O)C(F)(F)C(F)(F)C(F)(F)C(F)(F)C(F)(F)C(F)(F)F | PPARA | reporter gene, agonist, luciferase | COS-7 | – | Emax | 113%
Nc1ncc(-c2nc(N3CCOCC3)nc(N3CCOCC3)n2)c(C(F)F)n1 | Hepatocyte growth factor receptor (MET, Homo sapiens, UniProt P08581, M1250T) | cell-free assay, competition with immobilised ligand | – | 10 µM | remaining binding | 100%
